According to ChEMBL document CHEMBL1221342, “Synthesis and in vitro antitumor activity of new 4,5-dihydropyrazole derivatives” (Bioorg Med Chem, 2010):

Columns and labels:
SF-268 = assay: Growth inhibition of human SF268 cells after 48 hrs by SRB assay; assay type: functional; details: SF-268, 48 h
Method in brief: (§1)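 NCI 60-cell-line screen. Cells grown in RPMI1640 with 5% fetal calf serum and 2 mM L-glutamine, with inoculum density set by cell line. Preincubated 24 h, then given compound in DMSO at 10^-4 to 10^-8 M (five 10-fold steps) for 48 h continuous exposure. Growth measured by SRB protein assay. GI50, TGI and LC50 reported as –log molar.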

HL-60(TB) = assay: Growth inhibition of human HL-60(TB) cells after 48 hrs by SRB assay; assay type: functional; details: HL-60, 48 h
Method in brief: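 NCI 60-cell-line screen: cells grown in RPMI1640 with 5% fetal calf serum and 2 mM L-glutamine, preincubated 24 h, then exposed to compound in DMSO at five concentrations (10^-4 to 10^-8 M) for 48 h continuous exposure. Growth estimated by sulforhodamine B protein assay; reported as pGI50 (-log molar concentration inhibiting net cell growth by 50%).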

Malme-3M = assay: Growth inhibition of human MALME-3M cells after 48 hrs by SRB assay; assay type: functional; method in brief: as §1
SK-MEL-5 = assay: Growth inhibition of human SK-MEL-5 cells after 48 hrs by SRB assay; assay type: functional; details: SK-MEL-5, 48 h; method in brief: as §1
MCF7 = assay: Growth inhibition of human MCF7 cells after 48 hrs by SRB assay; assay type: functional; details: MCF7, 48 h; method in brief: as §1
SR = assay: Growth inhibition of human SR cells after 48 hrs by SRB assay; assay type: functional; method in brief: as §1
SF-295 = assay: Growth inhibition of human SF295 cells after 48 hrs by SRB assay; assay type: functional; details: SF-295, 48 h; method in brief: as §1
[1] = Growth inhibition of human […] cells after 48 hrs by SRB assay; assay type: functional; method in brief: as §1
UO-31 = assay: Growth inhibition of human UO31 cells after 48 hrs by SRB assay; assay type: functional; details: UO-31, 48 h; method in brief: as §1
TK-10 = assay: Growth inhibition of human TK10 cells after 48 hrs by SRB assay; assay type: functional; details: TK-10, 48 h; method in brief: as §1
HCT-15 = assay: Growth inhibition of human HCT15 cells after 48 hrs by SRB assay; assay type: functional; details: HCT-15, 48 h; method in brief: as §1
CCRF-CEM = assay: Growth inhibition of human CCRF-CEM cells after 48 hrs by SRB assay; assay type: functional; method in brief: as §1
NCI-H460 [2] = assay: Growth inhibition of human NCI-H460 cells after 48 hrs by SRB assay; assay type: functional; details: NCI-H460, 48 h; method in brief: as §1
SW-620 = assay: Growth inhibition of human SW620 cells after 48 hrs by SRB assay; assay type: functional; details: SW-620, 48 h; method in brief: as §1
NCI-H322M = assay: Growth inhibition of human NCI-H322M cells after 48 hrs by SRB assay; assay type: functional; method in brief: as §1
K562 = assay: Growth inhibition of human K562 cells after 48 hrs by SRB assay; assay type: functional; details: K562, 48 h; method in brief: as §1
PC-3 = assay: Growth inhibition of human PC3 cells after 48 hrs by SRB assay; assay type: functional; details: PC-3, 48 h; method in brief: as §1
HT-29 = assay: Growth inhibition of human HT-29 cells after 48 hrs by SRB assay; assay type: functional; details: HT-29, 48 h; method in brief: as §1
DU-145 = assay: Growth inhibition of human DU145 cells after 48 hrs by SRB assay; assay type: functional; details: DU-145, 48 h; method in brief: as §1
BT-549 = assay: Growth inhibition of human BT549 cells after 48 hrs by SRB assay; assay type: functional; details: BT-549, 48 h; method in brief: as §1
NCI-H460 [3] = assay: Cytotoxicity against human NCI-H460 cells after 72 hrs by SRB assay; assay type: functional, cell-based; details: NCI-H460, 72 h
Method in brief: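 NCI-H460 (ATCC) cells seeded in 96-well plates in growth medium. Scalar drug concentrations added 24 h after plating, then 72 h exposure. Surviving cells stained with sulforhodamine B, OD read at 570 nm. IC50 (50% growth inhibition) fitted from dose–response curves. Mean ± SE of at least three independent experiments.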

HCT-116 = assay: Growth inhibition of human HCT116 cells after 48 hrs by SRB assay; assay type: functional; details: HCT-116, 48 h; method in brief: as §1
OVCAR-4 = assay: Growth inhibition of human OVCAR4 cells after 48 hrs by SRB assay; assay type: functional; details: OVCAR-4, 48 h; method in brief: as §1
HOP-62 = assay: Growth inhibition of human HOP62 cells after 48 hrs by SRB assay; assay type: functional; details: HOP-62, 48 h; method in brief: as §1
OVCAR-3 = assay: Growth inhibition of human OVCAR-3 cells after 48 hrs by SRB assay; assay type: functional; details: OVCAR-3, 48 h; method in brief: as §1
KM12 = assay: Growth inhibition of human KM12 cells after 48 hrs by SRB assay; assay type: functional; details: KM12, 48 h; method in brief: as §1
NCI-H522 = assay: Growth inhibition of human NCI-H522 cells after 48 hrs by SRB assay; assay type: functional; details: NCI-H522, 48 h; method in brief: as §1
A498 = assay: Growth inhibition of human A498 cells after 48 hrs by SRB assay; assay type: functional; details: A498, 48 h; method in brief: as §1
U-251 = assay: Growth inhibition of human U251 cells after 48 hrs by SRB assay; assay type: functional; details: U-251, 48 h; method in brief: as §1
IGROV-1 = assay: Growth inhibition of human IGROV1 cells after 48 hrs by SRB assay; assay type: functional; details: IGROV-1, 48 h; method in brief: as §1
T47D = assay: Growth inhibition of human T47D cells after 48 hrs by SRB assay; assay type: functional; details: read-out: pTGI (converted); method in brief: as §1
SNB-75 = assay: Growth inhibition of human SNB75 cells after 48 hrs by SRB assay; assay type: functional; details: SNB-75, 48 h; method in brief: as §1
HCC 2998 = assay: Growth inhibition of human HCC2998 cells after 48 hrs by SRB assay; assay type: functional; details: HCC 2998, 48 h; method in brief: as §1

Compound: CCN(CC)c1ccc(C2CC(c3cc(OC)c(OC)c(OC)c3)=NN2)cc1 (stereo not drawn)
- GI50 (SF-268): 794 nM
- GI50 (HL-60(TB)): 251 nM
- TGI (HL-60(TB); read-out: pTGI (converted)): 2000 nM
- GI50 (Malme-3M): 20000 nM
- TGI (Malme-3M; read-out: pTGI (converted)): > 100000 nM
- GI50 (SK-MEL-5): 794 nM
- TGI (SK-MEL-5; read-out: pTGI (converted)): 3160 nM
- GI50 (MCF7): 158 nM
- TGI (MCF7; read-out: pTGI (converted)): 1580 nM
- GI50 (SR): 251 nM
- TGI (SR; read-out: pTGI (converted)): 1000 nM
- GI50 (SF-295): 100 nM
- TGI (SF-295; read-out: pTGI (converted)): 316 nM
- GI50 [1]: 398 nM
- TGI ([1]; read-out: pTGI (converted)): 3980 nM
- GI50 (UO-31): 794 nM
- TGI (UO-31; read-out: pTGI (converted)): > 100000 nM
- GI50 (TK-10): 39800 nM
- TGI (TK-10; read-out: pTGI (converted)): > 100000 nM
- GI50 (HCT-15): 631 nM
- TGI (HCT-15; read-out: pTGI (converted)): > 100000 nM
- GI50 (CCRF-CEM): 200 nM
- TGI (CCRF-CEM; read-out: pTGI (converted)): 631 nM
- GI50 (NCI-H460 [2]): 316 nM
- TGI (NCI-H460 [2]; read-out: pTGI (converted)): 12600 nM
- GI50 (SW-620): 398 nM
- TGI (SW-620; read-out: pTGI (converted)): > 100000 nM
- GI50 (NCI-H322M): > 100000 nM
- TGI (NCI-H322M; read-out: pTGI (converted)): > 100000 nM
- GI50 (K562): 398 nM
- TGI (K562; read-out: pTGI (converted)): 12600 nM
- GI50 (PC-3): 316 nM
- TGI (PC-3; read-out: pTGI (converted)): 63100 nM
- GI50 (HT-29): 316 nM
- TGI (HT-29; read-out: pTGI (converted)): > 100000 nM
- GI50 (DU-145): 398 nM
- TGI (DU-145; read-out: pTGI (converted)): 1580 nM
- GI50 (BT-549): 398 nM
- TGI (BT-549; read-out: pTGI (converted)): 5010 nM
- IC50 (NCI-H460 [3]): 300 nM
- GI50 (HCT-116): 251 nM
- TGI (HCT-116; read-out: pTGI (converted)): 1000 nM
- GI50 (OVCAR-4): 1000 nM
- TGI (OVCAR-4; read-out: pTGI (converted)): > 100000 nM
- GI50 (HOP-62): 316 nM
- TGI (HOP-62; read-out: pTGI (converted)): 3980 nM
- GI50 (OVCAR-3): 398 nM
- TGI (OVCAR-3; read-out: pTGI (converted)): > 100000 nM
- GI50 (KM12): 398 nM
- TGI (KM12; read-out: pTGI (converted)): > 100000 nM
- GI50 (NCI-H522): 251 nM
- TGI (NCI-H522; read-out: pTGI (converted)): 2000 nM
- GI50 (A498): 398 nM
- TGI (A498; read-out: pTGI (converted)): 794 nM
- GI50 (U-251): 398 nM
- TGI (U-251; read-out: pTGI (converted)): > 100000 nM
- GI50 (IGROV-1): 316 nM
- TGI (IGROV-1; read-out: pTGI (converted)): 6310 nM
- TGI (T47D): > 100000 nM
- GI50 (SNB-75): 200 nM
- TGI (SNB-75; read-out: pTGI (converted)): 631 nM
- GI50 (HCC 2998): 631 nM
- TGI (HCC 2998; read-out: pTGI (converted)): 7940 nM
